Measured values reported in publication PMC10959575 (Journal of the American Society for Mass Spectrometry, 2023).

Experiments:
α-syn [1] = biological target: T1, α-syn (Homo sapiens, UniProt P37840); settings: IM-MS; cited from earlier work
[2] = biological target: α-syn/Mn^2+/CLR01 complex (Homo sapiens, UniProt P37840); test: ECD top-down FT-ICR MS of the α-syn/Mn2+/CLR01 complex; format: binding
Summary of the method: (§1)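 ESI on a 15T FT-ICR instrument: spray 1–2 kV, capillary exit 100 V, deflector plate 200 V, funnel 90 V, skimmer 50 V. Complex ions isolated with a 5–20 m/z notch, then fragmented by ECD (bias 1 V, pulse 10–50 ms). Product spectra deconvoluted with S/N limit 2. c- and z-ions assigned at 5 ppm error, with ligand and metals as unlocalized modifications.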

α-syn [3] = biological target: T1, α-syn; test: Native MS of α-syn/Mn2+/CLR01 solution, 1:5:3 molar ratio; format: binding
Summary of the method: (§2)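 Protein at 10–30 μM in 20 mM ammonium acetate, with ligand added to 10–50 μM. Electrosprayed at 1–2 kV on a 15T FT-ICR (capillary exit 100 V, deflector 200 V, funnel 90 V, skimmer 50 V). Spectra deconvolved. Percent binding calculated from intensities of unbound and ligand-bound peaks.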

α-syn [4] = biological target: T1, α-syn; test: IM-MS of α-syn with Mn2+ and CLR01
Summary of the method: (§3)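 IM-MS on a quadrupole-IM-time-of-flight instrument: spray 1–2 kV, sampling cone 10–20 V, source offset 20 V. Spectra taken over the full m/z range, with each charge state extracted over its [M+nH]ⁿ⁺ peak. Ligand at 5x molar concentration for wild-type protein; metal-bound protein with ligand at a 1:3 molar ratio.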

α-syn [5] = biological target: T1, α-syn; test: Native MS of α-syn/Cu2+/CLR01 solution, 1:1:3 molar ratio; format: binding
Summary of the method: as §2

α-syn/ Cu^2+ complex = α-syn/ Cu^2+ complex (Homo sapiens, UniProt P37840); test: IM-MS of the α-syn/Cu2+ complex with and without CLR01; settings: 9+ charge state
Summary of the method: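 Copper-bound α-syn in 20 mM ammonium acetate, analysed with test compound at 1:3 molar ratio and without it. Mobility measured by quadrupole-IM-TOF: spray 1–2 kV, sampling cone 10–20 V, source offset 20 V. Data for each charge state extracted over the [M+nH]ⁿ⁺ peak.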

[6] = biological target: α-syn/Cu^2+/CLR01 complex (Homo sapiens, UniProt P37840); test: ECD top-down FT-ICR MS of the α-syn/Cu2+/CLR01 complex; format: binding
Summary of the method: as §1

wildtype α-syn = wildtype α-syn (Homo sapiens, UniProt P37840); test: ECD top-down FT-ICR MS, binding site location on WT α-syn; settings: 13+ charge state, α-syn bound with 2 CLR01 molecules
Summary of the method: (§4)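 Protein (10–30 μM) in 20 mM ammonium acetate with test compound at 10–50 μM. Native ESI on a 15T FT-ICR: spray 1–2 kV, capillary exit 100 V, deflector 200 V, funnel 90 V, skimmer 50 V. Complexes isolated with 5–20 m/z notch, then ECD (bias 1 V, pulse 10–50 ms). Fragments deconvoluted at S/N 2. c/z ions assigned at 5 ppm error, with ligand as unlocalized modification.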

[7] = biological target: wild type α-syn, acetylated α-syn, and phosphorylated α-syn (Homo sapiens, UniProt P37840); test: Native MS of equimolar proteoform mixture with equimolar CLR01; format: binding; settings: equimolar ratio of CLR01
Summary of the method: as §2

A30P α-syn [8] = biological target: T2, A30P α-syn (Homo sapiens, UniProt P37840, A30P); test: IM-MS of A30P α-syn/CLR01 complexes; settings: 8+ and 9+ charge states
Summary of the method: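 WT and A30P α-syn (10–30 μM) in 20 mM ammonium acetate, with test compound at 5x molar excess. Read on a quadrupole-IM-TOF instrument: spray 1–2 kV, sampling cone 10–20 V, source offset 20 V. IM spectra taken over the full m/z range. Per-charge-state data extracted over the [M+nH]ⁿ⁺ peak.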

WT α-syn [9] = biological target: T3, WT α-syn (Homo sapiens, UniProt P37840); test: IM-MS of WT α-syn with CLR01
Summary of the method: as §3

acetylated α-syn = acetylated α-syn (Homo sapiens, UniProt P37840); test: IM-MS of acetylated α-syn with CLR01; settings: 9+ charge state
Summary of the method: (§5)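 Acetylated (made as previously described) or phosphorylated α-syn in 20 mM ammonium acetate, mixed 1:1 molar with test compound. Ion mobility–MS run on a quadrupole-IM-TOF: spray 1–2 kV, sampling cone 10–20 V, source offset 20 V. Mobiligrams extracted per charge state over the [M+nH]ⁿ⁺ peak.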

A30P α-syn [10] = biological target: T2, A30P α-syn; test: Native MS of A30P α-syn with CLR01; format: binding; settings: native solution conditions
Summary of the method: as §2

phosphorylated α-syn = phosphorylated α-syn (Homo sapiens, UniProt P37840); test: IM-MS of phosphorylated α-syn with CLR01; settings: 9+ charge state
Summary of the method: as §5

tau protein = settings: IM-MS; cited from earlier work
WT α-syn [11] = biological target: T3, WT α-syn; test: Native MS of WT α-syn with CLR01; format: binding
Summary of the method: as §2

A30P α-syn [12] = biological target: T2, A30P α-syn; test: ECD top-down FT-ICR MS, binding site location on A30P α-syn; settings: A30P α-syn with 2 CLR01 molecules bound
Summary of the method: as §4

epigallocatechin-3-gallate [EGCG]
structural effect of binding on α-syn (α-syn [1]): promotes compaction of α-syn structure

[Mn+2] [Mn^2+]
Mn2+ binding location [2]: acidic C-terminal region
number of Mn2+ binding events observed (α-syn [3]; 1:5:3 α-syn:Mn2+:CLR01): up to 5
α-syn bound by Mn2+ (α-syn [3]; CLR01 not bound to the protein): 86%
structural effect of Mn2+ binding (α-syn [4]; Mn2+ alone): only slightly compacts

[Cu+2] [Cu^2+]
α-syn bound by Cu2+ (α-syn [5]; 0 CLR01 molecules bound): 65%
number of copper binding events (α-syn [5]; 1:1:3 α-syn:Cu2+:CLR01): 1
ion mobiligram of Cu2+ bound α-syn versus WT form (α-syn/ Cu^2+ complex; no CLR01): early arriving ensembles significantly more abundant
Cu2+ binding location [6]: N-terminus

CLR01
binding location of the second CLR01 molecule (wildtype α-syn): K12 with a secondary binding location at K21
number of CLR01 molecules that bind each proteoform [7]: up to 2
change of ion mobiligram on CLR01 binding (A30P α-syn [8]): early arriving ensembles increase in abundance
change of ion mobiligram on CLR01 binding (WT α-syn [9]; 9+ charge state, 1 CLR01 molecule bound): increase in abundance of the early arriving ensemble
change of ion mobiligram on CLR01 binding (WT α-syn [9]; higher charge states such as 12+): do not show significant shifts
change of ion mobiligram on CLR01 binding (acetylated α-syn): increase in the abundance of early arriving ensembles
number of CLR01 binding events observed (A30P α-syn [10]): up to 5
total CLR01 bound to the protein (A30P α-syn [10]): 74%
number of CLR01 molecules bound simultaneously with Cu2+ (α-syn [5]; 1:1:3 α-syn:Cu2+:CLR01): Up to 3
α-syn bound by Cu2+ (α-syn [5]; 3 CLR01 molecules bound): 57%
change of ion mobiligram on CLR01 binding (α-syn/ Cu^2+ complex; α-syn/Cu2+ complex): further increases the abundance of the early arriving conformers
number of CLR01 binding events observed (α-syn [3]; 1:5:3 α-syn:Mn2+:CLR01): ≤ 4
α-syn bound by Mn2+ (α-syn [3]; 1 CLR01 molecule bound): 89%
α-syn bound by Mn2+ (α-syn [3]; 2 CLR01 molecules bound): 92%
change of ion mobiligram on CLR01 binding (phosphorylated α-syn): further increase in abundance of the early arriving ensembles
structural effect of binding on tau protein (tau protein): compacts the structure of tau protein
CLR01 in solution bound to the protein (WT α-syn [11]; CLR01 at 5x molar concentration): 63%
number of CLR01 binding events observed (WT α-syn [11]; CLR01 at 5x molar concentration, deconvolved mass spectrum): up to 5
Kd values for the fourth and fifth binding sites (WT α-syn [11]; WT α-syn titrated with CLR01, thought to bind nonspecifically): did not converge well
CLR01 binding location (A30P α-syn [12]): K10 and K12 with a possible additional site of binding at K21
structural effect when CLR01 and Mn2+ both bind (α-syn [4]; CLR01 and Mn2+ bound): the structure of α-syn is compacted
